Values after ≈ are worked out from the molar mass of the structure shown.

Broadly, the MIC is the smallest concentration in the dilution series that meets the test's criterion for growth inhibition.

One data set has as its system E. coli. As to the kind of experiment: Antimicrobial activity. Type of data set: cell-based. As to conditions: 24 h incubation; MIC100. An outline of the steps: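 E. coli from LB medium, inoculated into LB broth at 10⁵ CFU/mL in 96-well plates with test compound at 1–400 µg/mL. Concentrations re-tested in 1 µg/mL (low MIC) or 5 µg/mL (high MIC) steps. MIC is the lowest concentration giving 100% growth inhibition. Triplicate. Colistin positive control; compound-free culture negative control.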

The test system of a further data set is C. albicans yeast. As to the kind of experiment: Antimicrobial activity. It is filed as cell-based, C. albicans SC5314.
Data set [1] deals with C. albicans hyphae (biofilm). As to the kind of experiment: Inhibition of Candida biofilm. It is filed as cell-based, C. albicans SC5314.
Data set [2] concerns methicillin-resistant Staphylococcus aureus (MRSA) LAC300. Kind of data set: Antimicrobial activity. As to conditions: 24 h, read-out: MIC, Bacteria S. aureus. Type of data set: cell-based.
The mark [3] stands for this setting: experimental activities, −log MIC50, QSAR training set.

With Colistin [reference compound], the “MIC, Bacteria E. coli” value in the data set on E. coli is 5 µg/mL.
Take `COc1cc(C=C2SC(=S)NC2=O)ccc1OCc1cccc(C(F)(F)F)c1` [SR7]: the “MIC, C. albicans Yeast” value in the data set on C. albicans yeast (24 h incubation, lowest concentration inhibiting 100% of growth (MIC100)) was 125 ± 10 µg/mL (≈ 294 µM). Besides, in the data set on C. albicans yeast (setting [3]), the “pMIC50 Yeast” value came out at 3.579 M/L. Besides, the “MIC, Bacteria E. coli” value in the data set on E. coli was 100 ± 5 µg/mL (≈ 235 µM). In data set [1] (10 μg/mL), this compound showed a hyphae inhibition of 90%. Besides, the “MIC, C. albicans Hyphae” value in data set [1] (24 h incubation, 100% inhibition of biofilm (hyphal) formation (MIC100)) was 10 ± 3 µg/mL (≈ 23.5 µM). Further, the “pMIC50 Hyphae” value in data set [1] (setting [3]) was 4.764 M/L.
For the compound `CN[C@H](CC(C)C)C(=O)N[C@H]1C(=O)N[C@@H](CC(N)=O)C(=O)N[C@H]2C(=O)N[C@H]3C(=O)N[C@H](C(=O)N[C@H](C(=O)O)c4cc(O)cc(O)c4-c4cc3ccc4O)[C@H](O)c3ccc(c(Cl)c3)Oc3cc2cc(c3O[C@@H]2O[C@H](CO)[C@@H](O)[C@H](O)[C@H]2O[C@H]2C[C@](C)(N)[C@H](O)[C@H](C)O2)Oc2ccc(cc2Cl)[C@H]1O` [Vancomycin], the MIC in data set [2] is 3 µg/mL (≈ 2.07 µM).
In the case of `CC(=O)N1CCN(c2ccc(OCC3COC(Cn4ccnc4)(c4ccc(Cl)cc4Cl)O3)cc2)CC1` (stereo not shown) [Ketoconazole, reference compound], the MIC in the data set with C. albicans yeast (24 h, read-out: MIC, C. albicans Yeast) stood at 3 µg/mL (≈ 5.65 µM).
Triton X-100: the “erythrocyte hemolysis (positive control)” value in the data set with human erythrocytes came to 100%.

The values are drawn from publication PMC8569251 (European journal of pharmaceutical sciences : official …, 2020).
